Calls of active or inactive are those of the source.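 The calls were made as follows, unless noted: active = viability loss from added drug above about 55%, and viability with drug at most 40%, in both replicates (limit read from the data, passing the limit was not always enough); inconclusive = both conditions met in only one replicate; inactive = neither replicate meets both conditions.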
Legend:
[1] = Her2 expression decrease, cell viability multiplex – SKBR3 breast tumor cells, AlphaScreen, ATP viability, primary screen (AID 461;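 active = Her2 level under about 52% in both replicate screens, with viability over 70% of control, limit read from the data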;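 as to Her2 level: lower value means less Her2 protein in the cells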;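 as to viability: percent of carrier control wells set as 100% viability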); conditions: SKBR3 Her2 protein level, 18-24 h, measured here: SKBR3 viability, ATP luminescence, at 10 µM
[2] = biological target: Receptor tyrosine-protein kinase erbB-2 (Homo sapiens) (UniProt P04626); experiment: as above; conditions: 18-24 h, at 10 µM, stronger effect = lower value
[3] = reduced viability of SK-BR-3 breast cancer cells – cell-based, 24 h, human, pilot screen (AID 572;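 active = viability at or below 10% of carrier control in both of two separate runs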;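 also: compound exposure lasted between 18 and 24 h rather than exactly 24 h; 100% = carrier-treated control wells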); conditions: SK-BR-3 viability, CellTiter-Glo luminescence, at 10 µM, stronger effect = lower value
[4] = HUVEC growth inhibition – cell-based, human, primary screen (AID 575;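 active = viability at or below 30% in both replicate assays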;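 also: 100% = median of untreated cell wells with 0.1% DMSO on each plate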); conditions: HUVEC proliferation, CellTiter-Glo luminescence, 72 h; at 10 µM; stronger effect = lower value
Outline: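 Test system: primary human umbilical vein endothelial cells. Quantity: 1250 cells/well. Compound: single 10 µM dose, 0.1% DMSO, from 5x medium stock. Timing: 72 h treatment at 37 °C. Detection: ATP-based CellTiter-Glo luminescent read. Benchmarks: vehicle and MePR control wells. Format: 384-well plates coated with collagen.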

[5] = H69AR cell proliferation blockers – human, duplicate replicates, primary screen (AID 580;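 active = viability at or under a set limit in both replicates, limit being median viability minus 3 SD, cut at about 48% in these data, passing the limit was not always enough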;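 also: 100% = mean luminescence of untreated wells and 0% = no signal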); conditions: H69AR lung tumor cells viability, ATP luminescence, 72 h; at 10 µM; stronger effect = lower value
[6] = MRP1 drug-resistance reversers in H69AR cells – cell-based, doxorubicin co-treatment, pilot screen (AID 601); conditions: CellTiter-Glo, 72 h, at 10 µM; for differential viability (reversal): stronger effect = higher value
[7] = yeast transport mutant growth inhibition pilot in 384-well plates, post-Golgi transport modulator project (AID 636; in the data active = inhibition above about 31%); conditions: absorbance 615 nm, about 18 h, stronger effect = higher value
[8] = growth suppression of yeast trafficking mutant, preliminary HTS, modulators of trafficking downstream of Golgi apparatus project, 1536-format plate, OD 615 nm (AID 637; in the data active = inhibition above about 30%); conditions: yeast transport mutant growth, absorbance 615 nm, 18 h; stronger effect = higher value
[9] = H69AR cells + 2 uM doxorubicin, measured here: viability with 2 uM doxorubicin, stronger effect = lower value
[10] = H69AR cells, compound alone cytotoxicity

Sequence of Receptor tyrosine-protein kinase erbB-2 (Homo sapiens) (P04626 whole entry, looked up): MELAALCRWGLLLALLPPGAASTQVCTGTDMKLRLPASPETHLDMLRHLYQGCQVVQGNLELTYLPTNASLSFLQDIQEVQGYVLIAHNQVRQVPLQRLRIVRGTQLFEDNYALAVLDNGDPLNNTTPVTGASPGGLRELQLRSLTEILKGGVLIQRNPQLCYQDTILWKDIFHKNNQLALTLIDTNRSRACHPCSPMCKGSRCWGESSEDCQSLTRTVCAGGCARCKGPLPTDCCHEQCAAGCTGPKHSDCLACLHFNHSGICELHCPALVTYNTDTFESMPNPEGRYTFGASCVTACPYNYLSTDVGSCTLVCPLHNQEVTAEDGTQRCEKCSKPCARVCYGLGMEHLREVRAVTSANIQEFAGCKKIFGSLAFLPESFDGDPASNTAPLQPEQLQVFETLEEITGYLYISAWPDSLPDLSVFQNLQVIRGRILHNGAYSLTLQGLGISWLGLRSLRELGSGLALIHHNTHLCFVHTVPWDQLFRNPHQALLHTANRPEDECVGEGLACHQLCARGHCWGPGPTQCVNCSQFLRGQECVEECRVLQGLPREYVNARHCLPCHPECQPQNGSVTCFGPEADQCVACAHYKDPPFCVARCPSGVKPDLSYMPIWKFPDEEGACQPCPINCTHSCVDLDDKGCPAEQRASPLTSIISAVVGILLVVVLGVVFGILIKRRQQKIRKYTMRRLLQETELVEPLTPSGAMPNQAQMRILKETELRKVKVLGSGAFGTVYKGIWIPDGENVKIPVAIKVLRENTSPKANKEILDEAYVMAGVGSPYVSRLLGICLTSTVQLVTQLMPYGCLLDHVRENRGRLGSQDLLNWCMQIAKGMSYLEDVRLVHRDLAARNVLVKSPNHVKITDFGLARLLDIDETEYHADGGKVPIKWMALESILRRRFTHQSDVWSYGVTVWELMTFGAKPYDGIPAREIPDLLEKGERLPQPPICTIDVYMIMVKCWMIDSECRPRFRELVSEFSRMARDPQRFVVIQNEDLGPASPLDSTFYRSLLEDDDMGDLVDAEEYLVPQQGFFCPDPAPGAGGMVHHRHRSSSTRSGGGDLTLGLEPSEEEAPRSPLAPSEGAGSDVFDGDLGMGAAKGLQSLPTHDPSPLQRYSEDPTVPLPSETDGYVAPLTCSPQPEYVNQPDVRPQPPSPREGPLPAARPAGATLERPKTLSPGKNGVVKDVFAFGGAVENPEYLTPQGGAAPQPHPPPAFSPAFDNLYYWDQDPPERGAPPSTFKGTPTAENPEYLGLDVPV

| Compound | viability [1] [%] | Her2 level [2] | viability [3] | viability [4] | viability [5] | differential viability (reversal) ([6]; H69AR cells + 2 uM doxorubicin) | viability [6, 9] [%] | viability [6, 10] [%] | inhibition [7] | inhibition [8] |
| --- | --- | --- | --- | --- | --- | --- | --- | --- | --- | --- |
| CCOc1ccc(C2/C(=C(/O)c3ccc(OC)cc3)C(=O)C(=O)N2c2cc(C)on2)cc1OC (stereo not given) | 85 | 144% (inactive) | 85% (inactive) | 82.3% (inactive) | 89.4% (inactive) | -10.3% (inactive) | 99.7 | 89.4 | 1.45% (inactive) | 10.7% (inactive) |
| CCOc1ccc2nc(NC(=O)CSc3nnnn3C3CCCCC3)sc2c1 | 92 | 108% (inactive) | 92% (inactive) | 59.7% (inactive) | 63.5% (inactive) | 4.67% (inactive) | 58.8 | 63.5 | 9.08% (inactive) | -0.33% (inactive) |
| CS(=O)(=O)c1ccc2nc(NC(=O)CCC(=O)c3cccs3)sc2c1 | 91 | 102% (inactive) | 91% (inactive) | 87.5% (inactive) | 69.8% (inactive) | -4.38% (inactive) | 74.2 | 69.8 | -1.05% (inactive) | 4.35% (inactive) |
| Cc1cnn(Cc2ccccc2)c1N | 115 | 73.5% (inactive) | 115% (inactive) | 84.3% (inactive) | 88.7% (inactive) | 11.2% (inactive) | 77.6 | 88.7 | -6.08% (inactive) | 4.76% (inactive) |
| O=C(Cn1ncc2ccccc21)N1CCN(c2cccc(C(F)(F)F)c2)CC1 | 89.5 | 94.5% (inactive) | 89.5% (inactive) | 93.4% (inactive) | 87.1% (inactive) | -6.95% (inactive) | 94.1 | 87.1 | -5.87% (inactive) | -1.97% (inactive) |
| COCCn1c(C23CC4CC(CC(C4)C2)C3)n[nH]c1=S | 90 | 94.5% (inactive) | 90% (inactive) | 79.5% (inactive) | 77.2% (inactive) | 1.57% (inactive) | 75.6 | 77.2 | -2.34% (inactive) | 1.33% (inactive) |
| O=C(CCn1c(=O)sc2ccccc21)Nc1cccnc1 | 104 | 92% (inactive) | 104% (inactive) | 96.8% (inactive) | 99.6% (inactive) | 8.59% (inactive) | 91 | 99.6 | -3.87% (inactive) | 1.48% (inactive) |
| COC(=O)c1ccccc1NC(=O)c1cc(-c2ccc(OC)c(OC)c2)on1 | 99 | 90.5% (inactive) | 99% (inactive) | 114% (inactive) | 77.8% (inactive) | 5.72% (inactive) | 72 | 77.8 | -7.57% (inactive) | -8% (inactive) |
| CCOCCn1cnc2sc(C(=O)NCC(=O)OCC)c(C)c2c1=O | 95.5 | 90% (inactive) | 95.5% (inactive) | 86.6% (inactive) | 86.8% (inactive) | -1.89% (inactive) | 88.7 | 86.8 | -2.37% (inactive) | 2.9% (inactive) |
| CCOc1ccc(NC(=O)CSc2nnnn2CC(=O)O)cc1 | 104 | 98% (inactive) | 104% (inactive) | 96% (inactive) | 95.7% (inactive) | -4.13% (inactive) | 99.8 | 95.7 | -3.16% (inactive) | -5.65% (inactive) |
| COc1cccc(OCc2nc3c4cnn(-c5ccccc5)c4ncn3n2)c1 | 97.5 | 99.5% (inactive) | 97.5% (inactive) | 80.1% (inactive) | 67.8% (inactive) | -20.5% (inactive) | 88.3 | 67.8 | -2.24% (inactive) | 3.44% (inactive) |
| CC1CCN(CCCNC(=O)c2cn(C)c3ccc(S(=O)(=O)N4CCCC4)cc3c2=O)CC1 | 90.5 | 80% (inactive) | 90.5% (inactive) | 96.9% (inactive) | 91% (inactive) | 3.01% (inactive) | 88 | 91 | -6.76% (inactive) | 1% (inactive) |
| COc1ccc(OC)c(N(CC(=O)N2CCN(c3cc(Cl)ccc3C)CC2)S(C)(=O)=O)c1 | 100 | 94% (inactive) | 100% (inactive) | 78.2% (inactive) | 75.9% (inactive) | 3.83% (inactive) | 72 | 75.9 | -5.53% (inactive) | 0.48% (inactive) |
| COc1cc(NS(=O)(=O)c2ccc(Br)s2)cc(OC)c1 | 87 | 104% (inactive) | 87% (inactive) | 89.6% (inactive) | 99.9% (inactive) | 5.59% (inactive) | 94.3 | 99.9 | -6.53% (inactive) | -7.7% (inactive) |
| O=C(OCC#CCSc1nnc(-c2ccccc2)o1)c1cccs1 | 130 | 92% (inactive) | 130% (inactive) | 98.3% (inactive) | 94.9% (inactive) | 12.1% (inactive) | 82.8 | 94.9 | -6.13% (inactive) | -4.92% (inactive) |
| CN(C(=O)c1ccccn1)c1nnc(-c2ccncc2)s1 | 118 | 92.5% (inactive) | 118% (inactive) | 101% (inactive) | 108% (inactive) | 15.6% (inactive) | 92.8 | 108 | -3.65% (inactive) | -5% (inactive) |
| O=C(OCC(=O)N1CCCC1)c1cncc(Br)c1 | 106 | 90% (inactive) | 106% (inactive) | 106% (inactive) | 102% (inactive) | 15.6% (inactive) | 86.4 | 102 | -7.57% (inactive) | 5.33% (inactive) |
| Cc1cc(-c2nc3ncccc3o2)ccc1N | 99 | 76.5% (inactive) | 99% (inactive) | 92.6% (inactive) | 90.4% (inactive) | 6.33% (inactive) | 84 | 90.4 | -2.37% (inactive) | 11% (inactive) |
| Fc1ccc(NCc2nnc(SCc3nnc(-c4ccccc4)o3)n2CC2CCCO2)cc1 (stereo not given) | 96.5 | 109% (inactive) | 96.5% (inactive) | 97.8% (inactive) | 78.9% (inactive) | -18.4% (inactive) | 97.3 | 78.9 | -0.54% (inactive) | 15.4% (inactive) |
| Cc1nc(CCNC(=O)c2ccccc2)cs1 | 92.5 | 95% (inactive) | 92.5% (inactive) | 106% (inactive) | 98.5% (inactive) | 7.85% (inactive) | 90.6 | 98.5 | 0.27% (inactive) | 4.03% (inactive) |
| Cc1ccc(NC(=O)CS(=O)CC(=O)NCC2CCCO2)cc1 (stereo not given) | 96.5 | 120% (inactive) | 96.5% (inactive) | 103% (inactive) | 96.8% (inactive) | 7.8% (inactive) | 89 | 96.8 | -1.62% (inactive) | 25% (inactive) |
| CN(C)S(=O)(=O)c1ccc(C(=O)N2CCC(c3nc4ccccc4o3)CC2)cc1 | 82 | 83% (inactive) | 82% (inactive) | 95.1% (inactive) | 83% (inactive) | 8.86% (inactive) | 74.1 | 83 | -4.67% (inactive) | -6.07% (inactive) |
| NC(=O)C1CCN(CC(=O)N2c3ccccc3CCc3ccccc32)CC1 | 117 | 114% (inactive) | 117% (inactive) | 103% (inactive) | 93.9% (inactive) | 1.55% (inactive) | 92.3 | 93.9 | -5.53% (inactive) | 5.25% (inactive) |
| COc1cccc(-c2noc(-c3cccs3)n2)c1 | 96.5 | 87% (inactive) | 96.5% (inactive) | 75.1% (inactive) | 81.5% (inactive) | -29.2% (inactive) | 111 | 81.5 | 2.08% (inactive) | -4.29% (inactive) |
| O=C(Cn1nc(C(F)(F)F)c2c1CCCC2)NCCN1CCOCC1 | 110 | 89% (inactive) | 110% (inactive) | 108% (inactive) | 91.5% (inactive) | 4.05% (inactive) | 87.5 | 91.5 | -1.18% (inactive) | 3.93% (inactive) |
| CCC(=O)Nc1ccc(NC(=O)c2cccc(OC)c2)nc1 | 94 | 92.5% (inactive) | 94% (inactive) | 101% (inactive) | 97.8% (inactive) | 7.67% (inactive) | 90.2 | 97.8 | 0.14% (inactive) | -6.56% (inactive) |
| COc1ccc2c(c1)[nH]c1c(=O)n(CC3CCCO3)cnc12 (stereo not given) | 86 | 94% (inactive) | 86% (inactive) | 97.2% (inactive) | 90.5% (inactive) | -4.4% (inactive) | 94.9 | 90.5 | -3.42% (inactive) | -6.39% (inactive) |
| CCN1C(=O)Cc2cc(S(=O)(=O)N3CCOCC3)ccc21 | 105 | 110% (inactive) | 105% (inactive) | 96.1% (inactive) | 98% (inactive) | -2.08% (inactive) | 100 | 98 | -6.4% (inactive) | -0.63% (inactive) |

Reference: PubChem BioAssay
